{"source": "ChEMBL document CHEMBL5038571", "about": "“Design and Synthesis of EZH2-Based PROTACs to Degrade the PRC2 Complex for Targeting the Noncatalytic Activity of EZH2” (J Med Chem, 2021)", "key": {"[1]": {"target": "Histone-lysine N-methyltransferase EZH2 (Homo sapiens, UniProt Q15910)", "sequence (Q15910 whole entry)": "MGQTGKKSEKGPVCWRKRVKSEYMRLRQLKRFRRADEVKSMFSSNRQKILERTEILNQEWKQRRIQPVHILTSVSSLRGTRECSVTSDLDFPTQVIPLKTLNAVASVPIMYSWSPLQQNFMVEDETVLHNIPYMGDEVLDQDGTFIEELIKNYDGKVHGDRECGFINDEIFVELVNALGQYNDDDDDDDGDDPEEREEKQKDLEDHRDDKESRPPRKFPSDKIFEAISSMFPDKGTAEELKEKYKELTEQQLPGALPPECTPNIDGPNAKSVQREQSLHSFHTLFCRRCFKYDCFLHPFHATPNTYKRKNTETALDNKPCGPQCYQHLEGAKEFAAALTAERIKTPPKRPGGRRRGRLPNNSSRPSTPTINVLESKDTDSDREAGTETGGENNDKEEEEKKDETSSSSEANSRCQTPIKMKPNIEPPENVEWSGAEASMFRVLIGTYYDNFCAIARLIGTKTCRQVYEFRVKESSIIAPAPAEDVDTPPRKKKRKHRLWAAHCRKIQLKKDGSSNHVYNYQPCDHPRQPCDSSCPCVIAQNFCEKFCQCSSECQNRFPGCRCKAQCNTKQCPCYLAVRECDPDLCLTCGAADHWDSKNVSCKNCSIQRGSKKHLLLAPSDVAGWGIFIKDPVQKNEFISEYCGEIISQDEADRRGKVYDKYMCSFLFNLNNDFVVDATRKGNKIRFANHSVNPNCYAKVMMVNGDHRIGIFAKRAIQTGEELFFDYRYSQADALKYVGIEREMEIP", "assay_type": "cell-based, Sf9"}, "[2]": {"target": "T1, Protein cereblon/Histone-lysine N-methyltransferase EZH2 (Homo sapiens) (UniProt Q15910+Q96SW2)", "T1 sequence (Q15910 whole entry, looked up)": "as the sequence (Q15910 whole entry) above", "T1 sequence (Q96SW2 whole entry, looked up)": "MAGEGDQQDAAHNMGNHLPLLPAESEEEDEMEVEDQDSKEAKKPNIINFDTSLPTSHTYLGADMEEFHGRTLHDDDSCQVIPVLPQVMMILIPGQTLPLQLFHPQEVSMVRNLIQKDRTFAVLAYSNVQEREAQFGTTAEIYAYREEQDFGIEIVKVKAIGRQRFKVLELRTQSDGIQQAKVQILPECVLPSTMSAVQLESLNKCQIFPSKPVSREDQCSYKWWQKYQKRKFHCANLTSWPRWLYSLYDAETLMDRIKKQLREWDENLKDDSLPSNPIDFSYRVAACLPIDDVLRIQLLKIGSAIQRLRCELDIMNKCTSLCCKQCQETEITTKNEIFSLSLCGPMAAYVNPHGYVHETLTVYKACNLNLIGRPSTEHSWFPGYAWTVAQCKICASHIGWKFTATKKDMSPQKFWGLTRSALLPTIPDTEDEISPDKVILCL", "assay": "PROTAC activity at CRBN E3 ligase/EZH2 in PRC2 complex in human WSUDLCL2 cells assessed as reduction in H3K27me3 level at 1 uM incubated for 48 hrs by Western blot analysis", "assay_type": "cell-based", "method_in_brief": "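WSU-DLCL-2 cells treated 48 h (1 μM for the single-concentration screen), lysed; SDS-PAGE, nitrocellulose transfer, 5% milk block, primary antibody 4 °C overnight, chemiluminescence. Bands quantified by densitometry, normalized to GAPDH, expressed relative to DMSO-treated cells; mean ± SD of three independent experiments, t-test.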"}, "[3]": {"target": "T1, Protein cereblon/Histone-lysine N-methyltransferase EZH2 (Homo sapiens)", "assay": "PROTAC activity at CRBN E3 ligase/EZH2 in PRC2 complex in human WSUDLCL2 cells assessed as reduction in EZH2 level at 2.5 uM measured after 48 hrs by Western blot analysis", "assay_type": "cell-based", "method_in_brief": "(§1)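 WSU-DLCL-2 cells exposed 48 h to PROTAC or control analogues at 2.5 μM, with thalidomide and EPZ6438 at 10 μM; PRC2 subunit levels then read by western blot.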"}, "[4]": {"target": "T1, Protein cereblon/Histone-lysine N-methyltransferase EZH2 (Homo sapiens)", "assay": "PROTAC activity at CRBN E3 ligase/EZH2 in PRC2 complex in human WSUDLCL2 cells assessed as reduction in SUZ12 level at 2.5 uM measured after 48 hrs by Western blot analysis", "assay_type": "cell-based", "method_in_brief": "as §1"}, "[5]": {"target": "T1, Protein cereblon/Histone-lysine N-methyltransferase EZH2 (Homo sapiens)", "assay": "PROTAC activity at CRBN E3 ligase/EZH2 in PRC2 complex in human WSUDLCL2 cells assessed as reduction in EED level at 2.5 uM measured after 48 hrs by Western blot analysis", "assay_type": "cell-based", "method_in_brief": "as §1"}, "[6]": {"target": "T1, Protein cereblon/Histone-lysine N-methyltransferase EZH2 (Homo sapiens)", "assay": "PROTAC activity at CRBN E3 ligase/EZH2 in PRC2 complex in human WSUDLCL2 cells assessed as reduction in RbAp48 level at 2.5 uM measured after 48 hrs by Western blot analysis", "assay_type": "cell-based", "method_in_brief": "as §1"}, "A549": {"test_system": "A549", "assay": "Antiproliferative activity against EZH2-knockdown human A549 cells assessed as inhibition of cell growth at 10 uM treated for 9 days by optical microscopic analysis", "assay_type": "functional, cell-based", "conditions": "time 9.0 day", "method_in_brief": "(§2)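 Cells seeded at 5 × 10³ per well, grown 24 h, then exposed to compound at 10 μM for 9 days with medium refreshed. Cells were photographed and counted on days 1, 3, 5, 7 and 9. For lines 1-2, EZH2-targeting or control shRNA was induced in the cells. Mean SD of three independent experiments; t-test against control.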"}, "NCI-H1299": {"test_system": "NCI-H1299", "assay": "Antiproliferative activity against EZH2-knockdown human NCI-H1299 cells assessed as inhibition of cell growth at 10 uM treated for 9 days by optical microscopic analysis", "assay_type": "functional, cell-based", "conditions": "time 9.0 day", "method_in_brief": "as §2"}}, "note": "pIC50: −log10 of the molar value. Calls of active or inactive are those of the source. No cut-off for these calls is given here.", "data": [{"smiles": "CC[C@H](C)n1cc(C)c2c(C(=O)NCc3c(C)cc(C)[nH]c3=O)cc(-c3ccc(N4CCN(CCCCCOc5cccc6c5C(=O)N(C5CCC(=O)NC5=O)C6=O)CC4)nc3)cc21", "note": "(stereo partly drawn)", "values": [{"measurement": "pIC50", "setting": "[1]", "value": 8.24}]}, {"smiles": "CC[C@H](C)n1cc(C)c2c(C(=O)NCc3c(C)cc(C)[nH]c3=O)cc(-c3ccc(N4CCN(CCCCCCCOc5cccc6c5C(=O)N(C5CCC(=O)NC5=O)C6=O)CC4)nc3)cc21", "note": "(stereo partly drawn)", "values": [{"measurement": "pIC50", "setting": "[1]", "value": 8.20}]}, {"smiles": "CCN(c1cc(-c2ccc(CN3CCN(CCCCCCCCCOc4cccc5c4C(=O)N(C4CCC(=O)NC4=O)C5=O)CC3)cc2)cc(C(=O)NCc2c(C)cc(C)[nH]c2=O)c1C)C1CCOCC1", "note": "(stereo not drawn)", "values": [{"measurement": "Activity", "setting": "[2]", "value": "Active"}, {"measurement": "pIC50", "setting": "[1]", "value": 7.82}]}, {"smiles": "CCN(c1cc(-c2ccc(CN3CCN(CCCCCCCOc4cccc5c4C(=O)N(C4CCC(=O)N(C)C4=O)C5=O)CC3)cc2)cc(C(=O)NCc2c(C)cc(C)[nH]c2=O)c1C)C1CCOCC1", "note": "(stereo not drawn)", "values": [{"measurement": "pIC50", "setting": "[1]", "value": 8.71}, {"measurement": "Activity", "setting": "[3]", "value": "inactive"}, {"measurement": "Activity", "setting": "[4]", "value": "inactive"}, {"measurement": "Activity", "setting": "[5]", "value": "inactive"}, {"measurement": "Activity", "setting": "[6]", "value": "inactive"}, {"measurement": "Activity", "setting": "A549", "value": "inactive"}, {"measurement": "Activity", "setting": "NCI-H1299", "value": "inactive"}]}, {"smiles": "CCN(c1cc(-c2ccc(CN3CCN(CCCCCCCCCCOc4cccc5c4C(=O)N(C4CCC(=O)NC4=O)C5=O)CC3)cc2)cc(C(=O)NCc2c(C)cc(C)[nH]c2=O)c1C)C1CCOCC1", "note": "(stereo not drawn)", "values": [{"measurement": "Activity", "setting": "[2]", "value": "Active"}, {"measurement": "pIC50", "setting": "[1]", "value": 7.77}]}, {"smiles": "CC[C@H](C)n1cc(C)c2c(C(=O)NCc3c(C)cc(C)[nH]c3=O)cc(-c3ccc(N4CCN(CCCCOc5cccc6c5C(=O)N(C5CCC(=O)NC5=O)C6=O)CC4)nc3)cc21", "note": "(stereo partly drawn)", "values": [{"measurement": "pIC50", "setting": "[1]", "value": 8.26}]}, {"smiles": "CC[C@H](C)n1cc(C)c2c(C(=O)NCc3c(C)cc(C)[nH]c3=O)cc(-c3ccc(N4CCN(CCCCCCCCCCOc5cccc6c5C(=O)N(C5CCC(=O)NC5=O)C6=O)CC4)nc3)cc21", "note": "(stereo partly drawn)", "values": [{"measurement": "Activity", "setting": "[2]", "value": "Active"}, {"measurement": "pIC50", "setting": "[1]", "value": 6.84}]}, {"smiles": "CCN(c1cc(-c2ccc(CN3CCN(CCCCCCCOc4cccc5c4C(=O)N(C4CCC(=O)NC4=O)C5=O)CC3)cc2)cc(C(=O)NCc2c(C)cc(C)n(C)c2=O)c1C)C1CCOCC1", "note": "(stereo not drawn)", "values": [{"measurement": "pIC50", "setting": "[1]", "value": 7.63}, {"measurement": "Activity", "setting": "[3]", "value": "inactive"}, {"measurement": "Activity", "setting": "[4]", "value": "inactive"}, {"measurement": "Activity", "setting": "[5]", "value": "inactive"}, {"measurement": "Activity", "setting": "[6]", "value": "inactive"}]}, {"smiles": "CC[C@H](C)n1cc(C)c2c(C(=O)NCc3c(C)cc(C)[nH]c3=O)cc(-c3ccc(N4CCN(CCCCCCCCOc5cccc6c5C(=O)N(C5CCC(=O)NC5=O)C6=O)CC4)nc3)cc21", "note": "(stereo partly drawn)", "values": [{"measurement": "Activity", "setting": "[2]", "value": "Active"}, {"measurement": "pIC50", "setting": "[1]", "value": 8.14}]}]}
